Results from article PMC6044579 (ACS Omega, 2017).
Read-outs that look alike come from different tables or passages of the source.

Key:
[1] = UV-vis absorption spectra; type: physicochemical; settings: ethanol as the solvent
Method in brief: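 Absorption spectra taken in 1.0 cm quartz cells in anhydrous ethanol at room temperature. Ethanolic compound solution (25 μg mL–1 before dilution) made up in a 10 mL volumetric flask and equilibrated 2 min before measurement.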

A549 = test: MTT assay, A549 cancerous alveolar epithelial cells; type: cell-based, human; settings: read-out: anticancer activity (IC50) A549
Method in brief: (§1)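 ATCC-sourced human cells kept at 37 °C, 5% CO2, humidified air. Cells treated with test compound at various concentrations for 96 h; DMSO as control, cisplatin as positive control. MTT (0.4 mg mL–1) added for a further 4 h, medium aspirated, formazan dissolved in DMSO, absorbance read at 490 nm. IC50 taken as the concentration giving 50% growth inhibition.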

MRC-5 = test: MTT assay, MRC-5 diploid fibroblasts; type: cell-based, human; settings: read-out: anticancer activity (IC50) MRC-5
Method in brief: as §1

HepG2 = test: MTT assay, HepG2 liver carcinoma cells; type: cell-based, human
Method in brief: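 HepG2 cells from ATCC, kept at 37 °C, 5% CO2, humidified air. Cells were exposed to the test compound at various concentrations, with DMSO as control, for 96 h. MTT (0.4 mg mL–1) was then added for 4 h. Medium was aspirated, formazan dissolved in DMSO, and absorbance read at 490 nm. IC50 was taken as the concentration giving 50% growth inhibition.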

[2] = Fluorescence spectra and quantum yield; type: physicochemical; settings: for ε × Φ, fluorescent brightness / λem – λabs, Stokes shift / λem, emission wavelength / λex, best excitation wavelength: ethanol as the solvent; for Φ, quantum yield: ethanol, rhodamine as the reference
Method in brief: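 Emission spectra recorded with xenon lamp excitation in 1.0 cm quartz cells at room temperature, excitation and emission slits 5.0 nm. Ethanolic compound solution (25 μg mL–1 before dilution) diluted in a 10 mL flask with buffer solutions, pH set with dilute HCl or NaOH, then equilibrated 2 min. Quantum yield in anhydrous ethanol from integrated emission relative to rhodamine 6G standard (5.0 μg mL–1 in anhydrous ethanol).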

HT29 = test: MTT assay, HT29 colorectal cancer cells; type: cell-based, human; settings: read-out: anticancer activity (IC50) HT29
Method in brief: as §1

SGC7901 = test: MTT assay, SGC7901 gastric carcinoma cells; type: cell-based, human; settings: read-out: anticancer activity (IC50) SGC7901
Method in brief: as §1

[3] = test system: HepG2 liver carcinoma cells; test: Clonogenic assay for long-term anticancer activity; type: cell-based, human; settings: HepG2, 18 h exposure, colonies counted after 10 days
Method in brief: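 HepG2 cells seeded at 2 × 10^5 per well and attached overnight, then exposed 18 h to test compound at 0.01, 0.1, 1 or 10 μM, with vehicle alone as control. Replated at 700 cells/well in triplicate and grown 10 days at 37 °C, 5% CO2. Washed in ice-cold PBS, fixed in cold methanol 20 min, stained with 0.5% methylene blue 30 min; colonies of >50 cells counted. IC50 estimated from mean treated/untreated colony ratio.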

Cyclic voltammetry = type: physicochemical; settings: anhydrous ethanol, 1.0 × 10^–4 M, Fc/Fc^+ internal standard
Method in brief: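 Three-electrode cell: Pt foil working electrode, Pt wire counter electrode, Ag/AgCl reference. Fc/Fc+ couple served as internal standard.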

[4] = Homo sapiens, HepG2, 96 h, read-out: anticancer activity (IC50) HepG2, MTT assay, liver carcinoma cells, 96 h incubation
[5] = read-out: anticancer activity (IC50) HepG2, MTT assay, liver carcinoma cells, 96 h incubation

Row | ε, absorption coefficient [1] [mL mg^–1 cm^–1] | λabs, maximal absorption wavelength [1] [nm] | IC50 (A549; Homo sapiens, A549, 96 h) [µM] | IC50 (HepG2; [4]) [µM] | ε × Φ, fluorescent brightness [2] [mL mg^–1 cm^–1] | λem – λabs, Stokes shift [2] [nm] | λem, emission wavelength [2] [nm] | λex, best excitation wavelength [2] [nm] | Φ, quantum yield [2] | IC50 (HT29; Homo sapiens, HT-29, 96 h) [µM] | IC50 (SGC7901; Homo sapiens, SGC-7901, 96 h) [µM] | IC50, colony-forming ratio [3] [µM] | first onset of reduction (Cyclic voltammetry) [V] | reversible reduction wave (Cyclic voltammetry) [V] | Compound | IC50 (MRC-5; Homo sapiens, MRC5, 96 h) [µM] | IC50 (HepG2; [5]) [µM] | IC50 (A549; MTT assay, cancerous alveolar epithelial cells, 96 h incubation) [µM] | IC50 (MRC-5; MTT assay, diploid fibroblasts (normal cells), 96 h incubation) [µM] | IC50 (HT29; MTT assay, colorectal cancer cells, 96 h incubation) [µM] | IC50 (SGC7901; MTT assay, gastric carcinoma cells, 96 h incubation) [µM]
1 | 113.48 | 443.5 | 27.5 | < 10 | 37.33 | 82.5 | 526.0 | 470.0 | 0.329 | 13.3 | 13.5 |  |  |  | COc1ccc(C(=O)C2=C3NCCCCN3C3Oc4ccc(Br)cc4C(=O)C3=C2)cc1 (centres unmarked) [3fe, 10-Bromo-6-(4-methoxybenzoyl)-1,2,3,4,5,13a-hexahydro-8H-chromeno[3′,2′:5,6]pyrido-[1,2-a][1,3]diazepin-8-one] | 34.8 | 9.5 |  |  |  | 
2 | 23.56 | 441.5 | 27.5 | 15.4 | 10.08 | 79.0 | 520.5 | 466.0 | 0.428 | 18.8 | 17.8 |  |  |  | COc1ccc(C(=O)C2=C3NCCCN3C3Oc4ccc(Br)cc4C(=O)C3=C2)cc1 (centres unmarked) [3ae, 9-Bromo-5-(4-methoxybenzoyl)-2,3,4,12a-tetrahydro-1H,7H-chromeno[3′,2′:5,6]pyrido-[1,2-a]pyrimidin-7-one] | 31.3 |  |  |  |  | 
3 |  | 440.5 | > 100 | > 100 |  | 79.0 | 519.5 | 464.0 | 0.476 |  | > 100 |  |  |  | COc1ccc(C(=O)C2=C3NCCCN3C3Oc4ccc(F)cc4C(=O)C3=C2)cc1 (centres unmarked) [3ac, 9-Fluoro-5-(4-methoxybenzoyl)-2,3,4,12a-tetrahydro-1H,7H-chromeno[3′,2′:5,6]pyrido-[1,2-a]pyrimidin-7-one] |  |  |  |  |  | 
4 |  |  |  |  |  |  |  |  |  |  |  |  |  |  | N.N.[Cl][Pt][Cl] [DDP, Cisplatin, reference compound] |  | 3 | 8.4 | 8.2 | 14.3 | 2.3
5 | 111.53 | 442.0 | 39.6 | 18.9 | 74.72 | 83.5 | 525.5 | 461.0 | 0.671 | 29.8 | 26.7 |  |  |  | COc1ccc(C(=O)C2=C3NCCCCN3C3Oc4ccc(F)cc4C(=O)C3=C2)cc1 (centres unmarked) [3fc, 10-Fluoro-6-(4-methoxybenzoyl)-1,2,3,4,5,13a-hexahydro-8H-chromeno[3′,2′:5,6]pyrido-[1,2-a][1,3]diazepin-8-one] | 48 |  |  |  |  | 
6 | 81.07 | 443.0 | 33.5 | 11.2 | 53.75 | 83.0 | 526.0 | 470.0 | 0.663 | 26.8 | 14.8 | 5.99 | −1.04 | −1.19 | COc1ccc(C(=O)C2=C3NCCCCN3C3Oc4ccc(Cl)cc4C(=O)C3=C2)cc1 (centres unmarked) [3fd, 10-Chloro-6-(4-methoxybenzoyl)-1,2,3,4,5,13a-hexahydro-8H-chromeno[3′,2′:5,6]pyrido-[1,2-a][1,3]diazepin-8-one] | 33.1 |  |  |  |  | 
7 | 50.07 | 440.0 | 34.3 | 30.9 | 23.23 | 80.0 | 520.0 | 449.0 | 0.464 | 26.9 | 18.7 |  |  |  | COc1ccc(C(=O)C2=C3NCCCN3C3Oc4ccc(Cl)cc4C(=O)C3=C2)cc1 (centres unmarked) [3ad, 9-Chloro-5-(4-methoxybenzoyl)-2,3,4,12a-tetrahydro-1H,7H-chromeno[3′,2′:5,6]pyrido-[1,2-a]pyrimidin-7-one] | 34.9 |  |  |  |  | 
